In the M2OR odorant receptor database:

Assays:
Conditions in all cases: stereoisomer not certain
UniProt Q8VG27 = biological target: T1, UniProt Q8VG27
T1 sequence (whole entry): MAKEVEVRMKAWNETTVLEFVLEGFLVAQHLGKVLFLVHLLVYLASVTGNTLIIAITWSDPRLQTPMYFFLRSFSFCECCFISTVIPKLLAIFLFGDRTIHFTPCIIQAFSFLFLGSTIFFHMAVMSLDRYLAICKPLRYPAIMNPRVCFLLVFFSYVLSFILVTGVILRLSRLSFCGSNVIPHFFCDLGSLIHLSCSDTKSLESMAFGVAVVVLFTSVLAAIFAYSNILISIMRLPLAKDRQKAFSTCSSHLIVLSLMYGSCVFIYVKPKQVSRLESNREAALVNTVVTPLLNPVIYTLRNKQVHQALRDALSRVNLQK
Procedure, shortened: (§1)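 Whether a receptor–molecule pair is responsive (active) rests on the original authors' judgment that its measured signal was statistically different from baseline. Pairs without that judgment are non-responsive (inactive). Sources used varied assay methods, commonly transient luciferase assays in mammalian cell lines.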

UniProt Q8VG53 = biological target: T2, UniProt Q8VG53
T2 sequence (whole entry): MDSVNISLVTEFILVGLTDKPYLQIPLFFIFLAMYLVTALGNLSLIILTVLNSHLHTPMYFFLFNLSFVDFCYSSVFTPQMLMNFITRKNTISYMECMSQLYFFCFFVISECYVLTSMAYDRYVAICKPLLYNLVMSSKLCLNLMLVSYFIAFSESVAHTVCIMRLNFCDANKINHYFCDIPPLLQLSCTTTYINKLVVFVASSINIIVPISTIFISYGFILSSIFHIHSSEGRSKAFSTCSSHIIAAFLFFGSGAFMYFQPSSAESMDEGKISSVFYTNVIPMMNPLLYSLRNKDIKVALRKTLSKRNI
Procedure, shortened: as §1

UniProt Q8VG64 = biological target: T3, UniProt Q8VG64
T3 sequence (whole entry): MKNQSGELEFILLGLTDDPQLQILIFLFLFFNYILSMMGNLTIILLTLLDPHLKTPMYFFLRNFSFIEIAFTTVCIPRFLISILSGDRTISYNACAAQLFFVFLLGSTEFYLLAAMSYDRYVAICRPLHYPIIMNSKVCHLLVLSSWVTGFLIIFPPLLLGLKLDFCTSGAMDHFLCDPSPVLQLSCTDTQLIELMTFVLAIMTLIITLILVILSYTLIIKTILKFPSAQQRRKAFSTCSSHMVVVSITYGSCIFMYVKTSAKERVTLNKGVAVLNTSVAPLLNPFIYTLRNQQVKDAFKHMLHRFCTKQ
Procedure, shortened: as §1

UniProt Q8VGB9 = biological target: T4, UniProt Q8VGB9
T4 sequence (whole entry): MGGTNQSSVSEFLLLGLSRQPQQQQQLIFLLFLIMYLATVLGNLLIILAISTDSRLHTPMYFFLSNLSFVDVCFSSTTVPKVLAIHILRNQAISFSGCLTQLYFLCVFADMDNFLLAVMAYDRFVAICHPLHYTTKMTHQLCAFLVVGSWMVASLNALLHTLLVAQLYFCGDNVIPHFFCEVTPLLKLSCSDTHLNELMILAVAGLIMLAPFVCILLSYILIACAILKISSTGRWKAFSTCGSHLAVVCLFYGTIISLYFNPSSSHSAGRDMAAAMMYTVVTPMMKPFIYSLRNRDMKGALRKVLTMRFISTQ
Procedure, shortened: as §1

UniProt Q8VGC6 = biological target: T5, UniProt Q8VGC6
T5 sequence (whole entry): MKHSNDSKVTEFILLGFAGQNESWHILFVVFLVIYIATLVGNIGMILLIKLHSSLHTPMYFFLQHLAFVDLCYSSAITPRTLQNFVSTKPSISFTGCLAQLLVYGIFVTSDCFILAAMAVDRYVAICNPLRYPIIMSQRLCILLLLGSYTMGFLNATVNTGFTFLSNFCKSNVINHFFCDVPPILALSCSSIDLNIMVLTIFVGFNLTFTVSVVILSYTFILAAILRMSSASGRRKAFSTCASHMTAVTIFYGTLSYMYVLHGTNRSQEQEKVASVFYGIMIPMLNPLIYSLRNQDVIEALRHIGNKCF
Procedure, shortened: as §1

UniProt Q8VGJ3 = biological target: T6, UniProt Q8VGJ3
T6 sequence (whole entry): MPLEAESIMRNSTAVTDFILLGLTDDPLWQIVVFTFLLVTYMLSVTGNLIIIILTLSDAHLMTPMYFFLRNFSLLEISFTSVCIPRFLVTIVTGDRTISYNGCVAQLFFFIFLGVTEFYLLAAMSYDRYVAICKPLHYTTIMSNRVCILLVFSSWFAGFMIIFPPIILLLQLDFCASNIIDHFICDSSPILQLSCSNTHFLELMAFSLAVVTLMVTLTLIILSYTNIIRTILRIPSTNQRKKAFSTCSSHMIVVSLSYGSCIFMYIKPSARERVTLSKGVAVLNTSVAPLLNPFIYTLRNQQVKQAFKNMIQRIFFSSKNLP
Procedure, shortened: as §1

UniProt Q8VGL0 = biological target: T7, UniProt Q8VGL0
T7 sequence (whole entry): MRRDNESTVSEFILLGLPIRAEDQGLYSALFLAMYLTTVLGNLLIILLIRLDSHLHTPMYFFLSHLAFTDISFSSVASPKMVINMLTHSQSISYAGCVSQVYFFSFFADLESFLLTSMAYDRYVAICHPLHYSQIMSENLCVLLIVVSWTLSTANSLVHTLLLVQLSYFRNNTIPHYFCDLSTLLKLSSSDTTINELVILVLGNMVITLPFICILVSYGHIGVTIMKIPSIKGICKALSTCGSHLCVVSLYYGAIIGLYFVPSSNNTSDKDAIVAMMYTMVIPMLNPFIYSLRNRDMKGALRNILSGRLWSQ
Procedure, shortened: as §1

UniProt Q8VG28 = biological target: UniProt Q8VG28
Procedure, shortened: as §1
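Also: active if original authors judged signal statistically different from baseline.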

Chain of UniProt Q8VG28 (Q8VG28 as listed by the source): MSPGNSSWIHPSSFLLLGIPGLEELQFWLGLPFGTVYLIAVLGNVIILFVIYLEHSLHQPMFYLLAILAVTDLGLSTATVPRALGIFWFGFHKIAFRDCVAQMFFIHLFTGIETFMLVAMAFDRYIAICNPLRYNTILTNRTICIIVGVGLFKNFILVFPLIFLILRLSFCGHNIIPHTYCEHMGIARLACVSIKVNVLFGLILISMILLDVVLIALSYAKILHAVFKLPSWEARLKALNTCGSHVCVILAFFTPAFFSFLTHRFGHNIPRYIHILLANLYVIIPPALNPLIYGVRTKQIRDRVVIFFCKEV

SMILES	odorant receptor agonist call (UniProt Q8VG27)	odorant receptor agonist call (UniProt Q8VG53)	odorant receptor agonist call (UniProt Q8VG64)	odorant receptor agonist call (UniProt Q8VGB9)	odorant receptor agonist call (UniProt Q8VGC6)	odorant receptor agonist call (UniProt Q8VGJ3)	odorant receptor agonist call (UniProt Q8VGL0)	odorant receptor agonist call (UniProt Q8VG28)
CCSCC	inactive	inactive	inactive	inactive	inactive	inactive	inactive	
COc1nccnc1C	inactive	inactive	inactive	inactive	inactive	inactive	inactive	
CCOC(=O)C(C)CC (configuration not stated)	inactive	inactive	inactive	inactive	inactive	inactive	inactive	
CCN(CC)CC	inactive	inactive	inactive	inactive	inactive	inactive	inactive	
CCC=CCCCCC=O	inactive	inactive	inactive	inactive	inactive	inactive	inactive	
CCc1nccnc1CC	inactive	inactive	inactive	inactive	inactive	inactive	inactive	
CCc1occc(=O)c1O	inactive	inactive	inactive	inactive	inactive	inactive	inactive	
CCSSCC	inactive	inactive	inactive	inactive	inactive	inactive	inactive	
C=CC(C)=CCC=C(C)CCC=C(C)C	inactive	inactive	inactive	inactive	inactive	inactive	inactive	
CC=CC(=O)C1=C(C)CCCC1(C)C	inactive	inactive	inactive	inactive	inactive	inactive	inactive	
CCCCCCC(C=O)=Cc1ccccc1	inactive	inactive	inactive	inactive	inactive	inactive	inactive	
c1ccc2ncccc2c1	inactive	inactive	inactive	inactive	inactive	inactive	inactive	
CCCC=O	inactive	inactive	inactive	inactive	inactive	inactive	inactive	
CCOC(=O)CC(C)C	inactive	inactive	inactive	inactive	inactive	inactive	inactive	
CC(=O)OCc1ccc2c(c1)OCO2	inactive	inactive	inactive	inactive	active	inactive	inactive	
CC(CC=O)CCCC(C)(C)O (configuration not stated)	inactive	inactive	inactive	inactive	inactive	inactive	inactive	
OCCc1ccccc1	inactive	inactive	inactive	inactive	inactive	inactive	inactive	
Cc1c(C)c(C)c(C=O)c(C)c1C	inactive	inactive	inactive	inactive	inactive	inactive	inactive	
C=C(CC)CCCC(C)(C)O	inactive	inactive	inactive	inactive	inactive	inactive	inactive	
CCC(C)O (configuration not stated)	inactive	inactive	inactive	inactive	inactive	inactive	inactive	
CSSCc1ccco1	active	inactive	inactive	inactive	inactive	inactive	inactive	
C=C(C)C1CCC2(C)OC2C1 (configuration not stated)	inactive	inactive	inactive	inactive	inactive	inactive	inactive	

SMILES	odorant receptor agonist call (UniProt Q8VG27)	odorant receptor agonist call (UniProt Q8VG53)	odorant receptor agonist call (UniProt Q8VG64)	odorant receptor agonist call (UniProt Q8VGB9)	odorant receptor agonist call (UniProt Q8VGC6)	odorant receptor agonist call (UniProt Q8VGJ3)	odorant receptor agonist call (UniProt Q8VGL0)	odorant receptor agonist call (UniProt Q8VG28)
CC(C)=C1CCC(C)CC1=O (configuration not stated)	inactive	inactive	inactive	inactive	inactive	inactive	inactive	
CCCCCC(C)O (configuration not stated)	inactive	inactive	inactive	inactive	inactive	inactive	inactive	
CCCO	inactive	inactive	inactive	inactive	inactive	inactive	inactive	
CNc1ccccc1C(=O)OC	inactive	inactive	inactive	inactive	inactive	inactive	inactive	
CCCCCCC(C)O (configuration not stated)	inactive	inactive	inactive	inactive	inactive	inactive	inactive	
CC(C)=CCCC(C)=CCOC(=O)C(C)C	inactive	inactive	inactive	inactive	inactive	inactive	inactive	
CCc1ncc(C)nc1CC	inactive	inactive	inactive	inactive	inactive	inactive	inactive	
C=C1C2CCC(C2)C1(C)C (configuration not stated)	inactive	inactive	inactive	inactive	inactive	inactive	inactive	
Cc1ccc(C(C)C)c(O)c1	inactive	inactive	inactive	inactive	inactive	inactive	inactive	
O=C(OCc1ccccc1)c1ccccc1O	inactive	inactive	inactive	inactive	inactive	inactive	inactive	
CCCCCCCCC=CC=O	inactive	inactive	inactive	inactive	inactive	inactive	inactive	
CCC(C)c1nccnc1OC (configuration not stated)	inactive	inactive	inactive	inactive	inactive	inactive	inactive	
OCC=Cc1ccccc1	inactive	inactive	inactive	inactive	inactive	inactive	inactive	
CCCCCCCCCCOC(C)=O	active	inactive	inactive	inactive	inactive	inactive	inactive	
CCc1ccc(O)cc1	inactive	inactive	inactive	inactive	inactive	inactive	inactive	
CCCCCCCCOC=O	inactive	inactive	inactive	inactive	inactive	inactive	inactive	
COc1cnccn1	inactive	inactive	inactive	inactive	inactive	inactive	inactive	
O=C([O-])CCCCC(=O)[O-].[H+].[H+]								inactive
CC(C)=CC1CC(C)CCO1 (configuration not stated)					inactive			
CCOc1ccccc1					inactive			
CCCC(=O)OC					inactive			
